Measured values taken from ChEMBL document CHEMBL1909500, “Synthesis and in vitro anticancer activity of 6,7-methylenedioxy (or 5-hydroxy-6-methoxy)-2-(substituted selenophenyl)quinolin-4-one analogs” (Eur J Med Chem, 2011).
Active and inactive are the calls of the source. The rule behind the calls is not given here.

Assays:
[1] = Cytotoxicity against human Hep3B cells after 48 hrs by MTT assay; assay type: functional, cell-based, Hep 3B2
How it was run: (§1)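 Hep 3B (hepatoma) or Detroit 551 (normal skin) cells, grown at 37 °C and 5% CO₂ in DMEM with 10% FBS, penicillin/streptomycin and 1% L-glutamine, were used in log phase. Cells were exposed to vehicle or compound for 48 h. Growth was read by MTT reduction at 570 nm, and IC50 was calculated.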

[2] = system: Detroit 551; assay: Cytotoxicity against human Detroit 551 cells after 48 hrs by MTT assay; assay type: cell-based; details: Detroit 551, 48 h; how it was run: as §1
[3] = system: HOP-62; assay: Anticancer activity against human HOP62 cells after 48 hrs by MTT assay; assay type: functional; details: HOP-62, 48 h
[4] = system: NCI-H23; assay: Anticancer activity against human NCI-H23 cells after 48 hrs by MTT assay; assay type: functional; details: NCI-H23, 48 h
[5] = system: COLO 205; assay: Anticancer activity against human COLO205 cells after 48 hrs by MTT assay; assay type: functional; details: COLO 205, 48 h
[6] = system: HCC 2998; assay: Anticancer activity against human HCC2998 cells after 48 hrs by MTT assay; assay type: functional; details: HCC 2998, 48 h
[7] = system: HCT-15; assay: Anticancer activity against human HCT15 cells after 48 hrs by MTT assay; assay type: functional; details: HCT-15, 48 h
[8] = system: HT-29; assay: Anticancer activity against human HT-29 cells after 48 hrs by MTT assay; assay type: functional; details: HT-29, 48 h
[9] = system: SW-620; assay: Anticancer activity against human SW620 cells after 48 hrs by MTT assay; assay type: functional; details: SW-620, 48 h
[10] = system: SF-539; assay: Anticancer activity against human SF539 cells after 48 hrs by MTT assay; assay type: functional; details: SF-539, 48 h
[11] = system: U-251; assay: Anticancer activity against human U251 cells after 48 hrs by MTT assay; assay type: functional; details: U-251, 48 h
[12] = system: M14; assay: Anticancer activity against human M14 cells after 48 hrs by MTT assay; assay type: functional; details: M14, 48 h
[13] = system: MDA-MB-435; assay: Anticancer activity against human MDA-MB-435 cells after 48 hrs by MTT assay; assay type: functional; details: MDA-MB-435, 48 h
[14] = system: SK-MEL-28; assay: Anticancer activity against human SK-MEL-28 cells after 48 hrs by MTT assay; assay type: functional; details: SK-MEL-28, 48 h
[15] = system: SK-MEL-5; assay: Anticancer activity against human SK-MEL-5 cells after 48 hrs by MTT assay; assay type: functional; details: SK-MEL-5, 48 h
[16] = system: OVCAR-3; assay: Anticancer activity against human OVCAR3 cells after 48 hrs by MTT assay; assay type: functional; details: OVCAR-3, 48 h
[17] = system: OVCAR-8; assay: Anticancer activity against human OVCAR8 cells after 48 hrs by MTT assay; assay type: functional; details: OVCAR-8, 48 h
[18] = system: 786-0; assay: Anticancer activity against human 786-0 cells after 48 hrs by MTT assay; assay type: functional; details: 786-0, 48 h
[19] = system: RXF 393; assay: Anticancer activity against human RXF393 cells after 48 hrs by MTT assay; assay type: functional; details: RXF 393, 48 h
[20] = system: SN12C; assay: Anticancer activity against human SN12C cells after 48 hrs by MTT assay; assay type: functional
[21] = system: DU-145; assay: Anticancer activity against human DU145 cells after 48 hrs by MTT assay; assay type: functional; details: DU-145, 48 h
[22] = system: MCF7; assay: Anticancer activity against human MCF7 cells after 48 hrs by MTT assay; assay type: functional; details: MCF7, 48 h
[23] = system: MDA-MB-231; assay: Anticancer activity against human MDA-MB-231 cells after 48 hrs by MTT assay; assay type: functional; details: MDA-MB-231, 48 h
[24] = system: HL-60; assay: Induction of apoptosis in human HL60 cells assessed as PARP cleavage at 0.1 to 1.0 uM after 24 hrs by Western blot analysis; assay type: functional, cell-based
How it was run: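 HL-60 cells at 2 × 10⁵/mL were exposed to the indicated concentrations for 24 h, washed in PBS and lysed for total protein. Immunoblots used HRP-linked secondary antibodies with ECL detection. Cyclin B1, CDK1, caspase-3 (17 kDa active form) and PARP (85 kDa fragment) were quantified and normalised to β-actin.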

[25] = system: MDA-MB-468; assay: Anticancer activity against human MDA-MB-468 cells after 48 hrs by MTT assay; assay type: functional; details: MDA-MB-468, 48 h
[26] = system: HL-60; assay: Induction of apoptosis in human HL60 cells assessed as cell shrinkage at 1 uM after 24 hrs; assay type: functional, cell-based
How it was run: (§2)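 HL-60 cells were exposed to 1 μM for 24 h. Apoptotic morphology, scored as cell shrinkage and apoptotic bodies, was examined by microscopy at 200×.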

[27] = system: HL-60; assay: Induction of apoptosis in human HL60 cells assessed as formation of apoptotic bodies at 1 uM after 24 hrs; assay type: functional, cell-based; how it was run: as §2
[28] = system: HL-60; assay: Cell cycle arrest in human HL60 assessed as cell accumulation in Sub-G1 phase at 1 uM after 24 hrs by propidium iodide staining-based flow cytometric analysis; assay type: functional
How it was run: (§3)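 HL-60 cells were preincubated for 3 h with or without the pan-caspase inhibitor z-VAD-fmk, then co-exposed to compound at 1 μM for 24 h. Cells were washed in PBS and fixed overnight in ice-cold 70% ethanol at −20 °C. They were stained for 30 min in the dark with propidium iodide 4 μg/mL, 0.1 mg/ml RNase and 1% Triton X-100. DNA content was read on a FACScan flow cytometer.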

[29] = system: HL-60; assay: Cell cycle arrest in human HL60 assessed as cell accumulation in Sub-G1 phase at 1 uM after 24 hrs pretreated with pan-caspase inhibitor z-VAD-fmk for 3 hrs by propidium iodide staining-based flow cytometric analysis; assay type: functional; design: scale not given: the % may be the effect or the level left; how it was run: as §3
[30] = system: HL-60; assay: Cell cycle arrest in human HL60 assessed as cell accumulation in G0/G1 phase at 1 uM after 24 hrs pretreated with pan-caspase inhibitor z-VAD-fmk for 3 hrs by propidium iodide staining-based flow cytometric analysis; assay type: functional; design: scale not given: the % may be the effect or the level left; how it was run: as §3
[31] = read-out: pLC50 (the source's name) (converted)

Cc1ccc(-c2cc(=O)c3cc4c(cc3[nH]2)OCO4)[se]1
IC50 [1]: 200 nM | IC50 [2]: > 25 µM | GI50 [3]: 562 nM | CC50 [3, 31]: > 100 µM | TGI ([3]; read-out: pTGI): > 100 µM | GI50 [4]: 741 nM | CC50 [4, 31]: > 100 µM | TGI ([4]; read-out: pTGI): > 100 µM | GI50 [5]: 2630 nM | CC50 [5, 31]: > 100 µM | TGI ([5]; read-out: pTGI): > 100 µM | GI50 [6]: 288 nM | CC50 [6, 31]: > 100 µM | TGI ([6]; read-out: pTGI): > 100 µM | GI50 [7]: 339 nM | CC50 [7, 31]: > 100 µM | TGI ([7]; read-out: pTGI): > 100 µM | GI50 [8]: 269 nM | CC50 [8, 31]: > 100 µM | TGI ([8]; read-out: pTGI): > 100 µM | GI50 [9]: 407 nM | CC50 [9, 31]: > 100 µM | TGI ([9]; read-out: pTGI): > 100 µM | GI50 [10]: 245 nM | CC50 [10, 31]: > 100 µM | TGI ([10]; read-out: pTGI (converted)): 708 nM | GI50 [11]: 339 nM | CC50 [11, 31]: > 100 µM | TGI ([11]; read-out: pTGI): > 100 µM | GI50 [12]: 229 nM | CC50 [12, 31]: > 100 µM | TGI ([12]; read-out: pTGI): > 100 µM | GI50 [13]: 52.5 nM | CC50 [13, 31]: > 100 µM | TGI ([13]; read-out: pTGI (converted)): 427 nM | GI50 [14]: 794 nM | CC50 [14, 31]: > 100 µM | TGI ([14]; read-out: pTGI): > 100 µM | GI50 [15]: 309 nM | GI50 [16]: 240 nM | TGI ([16]; read-out: pTGI (converted)): 457 nM | GI50 [17]: 339 nM | CC50 [17, 31]: > 100 µM | TGI ([17]; read-out: pTGI): > 100 µM | GI50 [18]: 427 nM | CC50 [18, 31]: > 100 µM | TGI ([18]; read-out: pTGI): > 100 µM | GI50 [19]: 229 nM | CC50 [19, 31]: > 100 µM | TGI ([19]; read-out: pTGI (converted)): 589 nM | GI50 [20]: 603 nM | CC50 [20, 31]: > 100 µM | TGI ([20]; read-out: pTGI): > 100 µM | GI50 [21]: 302 nM | CC50 [21, 31]: > 100 µM | TGI ([21]; read-out: pTGI): > 100 µM | GI50 [22]: 324 nM | CC50 [22, 31]: > 100 µM | TGI ([22]; read-out: pTGI): > 100 µM | GI50 [23]: 501 nM | CC50 [23, 31]: > 100 µM | TGI ([23]; read-out: pTGI): > 100 µM | Activity [24]: Active | GI50 [25]: 562 nM | CC50 [25, 31]: > 100 µM | TGI ([25]; read-out: pTGI): > 100 µM | Activity [26]: Active | Activity [27]: Active | Activity [28]: 21% | Activity [29]: 10.2% | Activity [30]: 8.3%
